STAT3 act-1: IL-6 driven STAT3 reporter potentiators, primary screen, U3A cells, luciferase, luminescence, MLSCN library; IL-6 STAT3-luciferase reporter; 100% = signal with IL-6 EC80 alone; activation (% of control), % at 5.6 µM; hit rate 0.91% among 190,000;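 active means activation above the screen-wide mean of compound activation plus 3 SD, cut at about 130% in these data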;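 further: 0% = background luminescence of wells with medium and substrate only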
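System – human U3A cells carrying STAT3-luciferase construct · Probe or stimulus – Interleukin-6, 33 ng/mL · Schedule – compound 1 h, then IL-6 6 h at 37 °C · Signal – luminescence from STAT3-driven luciferase reporter · Evaluation – percent of IL-6-only median luminescence · Benchmarks – IL-6-only high control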
NF-kB expr up: activators of NF-kB expression in neurons, primary screen, cell-based, HTS; fold change at 12.5 µM; hit rate 1.6% among 190,000; AID 1239, 2008; human neuronal cells, NF-kB reporter expression; hits give high values; in the data active means fold change above about 3.3
STAT1 blocker: STAT1 signaling inhibitors, primary screen, cell-based, HTS, luciferase reporter; hit rate 0.35% among 200,000; inhibition, % at 5.5 µM; NIH 3T3 STAT1-luciferase reporter, IFN-gamma, luminescence;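 active means inhibition above a set limit, the mean inhibition across all tested compounds plus 3 SD, cut at about 34% in these data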;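 further: 0% = IFN-gamma with DMSO and 100% = IFN-gamma with 300 µM nifuroxazide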
STAT3 blocker: IL-6 driven STAT3 reporter inhibitors, primary screen, U3A cells, luciferase, luminescence, MLSCN library. hit rate 0.89% among 190,000. inhibition, % at 5.5 µM. IL-6 STAT3-luciferase reporter; host cell line lacks STAT1;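 active means inhibition above the mean inhibition across all screened compounds plus 3 SD, cut at about 44% in these data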;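 further: 0% = DMSO only wells and 100% = 100 µM nifuroxazide control wells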
STAT1 act-1: STAT1 signaling activators, primary screen, cell-based, HTS, luciferase reporter; NIH 3T3 STAT1-luciferase reporter, IFN-gamma, luminescence; 100% = IFN-gamma alone, no compound; activation (% of control), % at 5.5 µM; hit rate 2.6% among 200,000; AID 932, 2007;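 active means activation above the screen-wide mean activation plus 3 SD, cut at about 130% in these data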;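 further: raw ratio to IFN-gamma control signal so 100% means no change and 0% no light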
APP 5'UTR act: activators of APP 5'UTR luciferase reporter, primary screen, SH-SY5Y cells; hit rate 1% among 190,000; SH-SY5Y APP 5'UTR luciferase reporter, luminescence; zero percent = DMSO vehicle wells; activation, % at 2 µM;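 active means activation above a set limit, based on mean plus 3 SD of controls, cut at about 140% in these data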
STAT3 act-2: STAT3 reporter potentiators, retest of hits, confirmation, U3A cells, luciferase, luminescence. shares compounds with STAT3 act-1. IL-6 potentiation; U3A cells lack STAT1; 100 means same as IL-6 alone. potentiation (% of control), % at 5.7 µM. hit rate 64% among 1,200. AID 1267, 2008;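 active means percent activation of the STAT3 luciferase reporter above a set limit taken from the earlier primary screen, cut at about 130% in these data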;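 further: 0% = background signal of medium plus substrate and 100% = median of IL-6 with DMSO wells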
NFkB act STAT3ct: NF-kB reporter activators in human cells, counter-screen for STAT3 activator project. AID 1309, 2008. activation (% of control), % at 5.7 µM. NF-kappaB reporter activation. hit rate 11% among 1,200. shares compounds with STAT3 act-1; in the data active means activation above about 120%;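 further: reporter induced by TNF-alpha stimulation; 100% = median of stimulated DMSO wells and 0% = no signal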
STAT1 act-2: STAT1 reporter activators, IFN-gamma induced, counter-screen for STAT3 activator project, cell-based, NIH 3T3, luciferase luminescence | AID 1318, 2008 | hit rate 13% among 1,200 | shares compounds with STAT3 act-1 | activation (% of control), % at 5.7 µM | NIH 3T3 STAT1-luciferase reporter;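 active means activation above the solvent-only control well mean plus 3 SD, set per screening run, cut at about 120% in these data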;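 further: 100% = IFN-gamma with DMSO median signal so 100% means no change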
Starred values were filed as active, the others as inactive. A selection: hits, their analogues and other compounds. The true share with any hit is near 5.1%.

Screening O=C(c1ccc2ccccc2c1)C1CCCN(S(=O)(=O)c2cccnc2)C1 (stereo unspecified) returned STAT3 act-1 101, NF-kB expr up 0.71, STAT1 blocker -1, STAT3 blocker 6, STAT1 act-1 99 and APP 5'UTR act 7.
Screening COc1ccc(C2c3[nH]c4ccccc4c3CCN2CCCn2cccn2)c(C)c1C (stereo unspecified) returned STAT3 act-1 163*, NF-kB expr up 0.88, STAT1 blocker 2, STAT3 blocker -67, STAT1 act-1 96, APP 5'UTR act -13, STAT3 act-2 163*, NFkB act STAT3ct 101 and STAT1 act-2 95.
Screening Cn1c(=O)c(-c2cc(Br)ccc2N)nc2ccccc21 returned STAT3 act-1 164*, NF-kB expr up 0.71, STAT1 blocker 14, STAT3 blocker -64, STAT1 act-1 87, APP 5'UTR act 66, STAT3 act-2 155*, NFkB act STAT3ct 115 and STAT1 act-2 93.
Cn1c(SCn2nnc3ccccc3c2=O)nc2ccccc2c1=O was read as STAT3 act-1 107, NF-kB expr up 0.97, STAT1 blocker 9, STAT3 blocker -6, STAT1 act-1 91 and APP 5'UTR act -2.
For O=C(/C=C/c1ccccc1)C1=C(O)C(=O)N(CCO)C1c1ccccc1[N+](=O)[O-] (stereo unspecified) the results were STAT3 act-1 144*, NF-kB expr up 1.2, STAT1 blocker -1, STAT3 blocker -47, STAT1 act-1 99, APP 5'UTR act -21, STAT3 act-2 152*, NFkB act STAT3ct 104 and STAT1 act-2 82.
`NC(=S)N/N=C/c1coc2ccc(Cl)cc2c1=O` gave STAT3 act-1 92, NF-kB expr up 0.79, STAT1 blocker 5, STAT3 blocker 13, STAT1 act-1 95 and APP 5'UTR act -2.
`CCOC(=O)c1c(C)[nH]c(C(=O)OCCOc2ccc(Cl)cc2)c1C` gave STAT3 act-1 103, NF-kB expr up 1.1, STAT1 blocker 4, STAT3 blocker 0, STAT1 act-1 97 and APP 5'UTR act 18.
`Cc1nc2c(n1C1CCCCC1)C(=O)c1ccccc1C2=O` gave STAT3 act-1 170*, NF-kB expr up 1.8, STAT1 blocker -2, STAT3 blocker -70, STAT1 act-1 102, APP 5'UTR act 5, STAT3 act-2 137*, NFkB act STAT3ct 98 and STAT1 act-2 99.
`O=C1ON=C(c2ccccc2)/C1=C/c1ccc(OS(=O)(=O)c2ccccc2)cc1` gave STAT3 act-1 111, NF-kB expr up 1.1, STAT1 blocker -12, STAT3 blocker -12, STAT1 act-1 111 and APP 5'UTR act 15.
CCOC(=O)C(C(=O)Nc1nc2ccccc2s1)C1CCCCC1 (stereo unspecified) was read as STAT3 act-1 143*, NF-kB expr up 0.88, STAT1 blocker -4, STAT3 blocker -49, STAT1 act-1 103, APP 5'UTR act 13, STAT3 act-2 124, NFkB act STAT3ct 109 and STAT1 act-2 100.
`CN1CCN(c2ccccc2NC(=O)c2cc3ccccc3o2)CC1` gave STAT3 act-1 144*, NF-kB expr up 0.79, STAT1 blocker -9, STAT3 blocker -50, STAT1 act-1 108, APP 5'UTR act 18, STAT3 act-2 126, NFkB act STAT3ct 102 and STAT1 act-2 102.
`Cc1ccc2nc(-c3ccc(SCC(=O)Nc4nnc(C)s4)nc3)[nH]c2c1` gave STAT3 act-1 100, NF-kB expr up 2.3, STAT1 blocker -26, STAT3 blocker -2, STAT1 act-1 124 and APP 5'UTR act 93.
C/C(=N/NC(=O)c1cccc(N2CCCC2=O)c1)c1ccncc1 was read as STAT3 act-1 107, NF-kB expr up 2.1, STAT1 blocker -19, STAT3 blocker -4, STAT1 act-1 115 and APP 5'UTR act 69.
`CC(=O)n1c2c(c3ccccc31)OC(N)=C(C#N)C2c1cccc(Cl)c1Cl` (stereo unspecified) gave STAT3 act-1 141*, NF-kB expr up 0.98, STAT1 blocker 4, STAT3 blocker -48, STAT1 act-1 96, APP 5'UTR act -6, STAT3 act-2 141*, NFkB act STAT3ct 104 and STAT1 act-2 89.
Cc1cc(-c2ccc(Cl)cc2)c(C#N)c(N)n1 was read as STAT3 act-1 148*, NF-kB expr up 1, STAT1 blocker 7, STAT3 blocker -57, STAT1 act-1 88, STAT3 act-2 140*, NFkB act STAT3ct 102 and STAT1 act-2 107.
For Cc1cccc(C)c1NC(=O)CSc1nnc(-c2cccnc2)o1 the results were STAT3 act-1 90, NF-kB expr up 1.3, STAT1 blocker 9, STAT3 blocker 13, STAT1 act-1 91 and APP 5'UTR act 3.
`COc1cc(C(=O)Nc2cccc(-c3nc4cc(C)ccc4o3)c2)cc(OC)c1OC` gave STAT3 act-1 107, NF-kB expr up 1.2, STAT1 blocker -8, STAT3 blocker -4, STAT1 act-1 108 and APP 5'UTR act 42.
`CCN1CCN(C(=S)c2ccc([N+](=O)[O-])cc2)CC1` gave STAT3 act-1 94, NF-kB expr up 1, STAT1 blocker 4, STAT3 blocker 6, STAT1 act-1 96 and APP 5'UTR act 4.
CC1(C)CC(=O)C2=C(C1)N(c1ccccc1C#N)C(N)=C(C#N)C2c1cccs1 (stereo unspecified) was read as STAT3 act-1 140*, NF-kB expr up 0.82, STAT1 blocker 2, STAT3 blocker -46, STAT1 act-1 101, APP 5'UTR act 34, STAT3 act-2 149*, NFkB act STAT3ct 112 and STAT1 act-2 106.
Screening Cc1ccc(/C=N\NC(=O)CCc2n[nH]c(=O)[nH]c2=O)o1 returned STAT3 act-1 97, NF-kB expr up 1.1, STAT1 blocker -1, STAT3 blocker 11, STAT1 act-1 100 and APP 5'UTR act -4.
`CCC(C)(C)n1nnnc1CN1CCc2ccccc21` gave STAT3 act-1 145*, NF-kB expr up 1.2, STAT1 blocker -4, STAT3 blocker -53, STAT1 act-1 100, APP 5'UTR act -3, STAT3 act-2 126, NFkB act STAT3ct 105 and STAT1 act-2 103.

Assay outcomes from PubChem BioAssay.
